Test results reported in ChEMBL document CHEMBL5252669, “Semisynthetic blasticidin S ester derivatives show enhanced antibiotic activity” (RSC Med Chem, 2023).
Converted amounts (≈) assume the structure as drawn. The source made the active and inactive calls. The rule behind the calls is not given here.

Experiments:
[1] = Selectivity index, ratio of CC50 for human MRC5 cells to IC50 for Acinetobacter baumannii ATCC 17978; assay type: toxicity; conditions: read-out: Ratio CC50/IC50
[2] = Selectivity index, ratio of CC50 for human MRC5 cells to IC50 for Klebsiella pneumoniae ATCC 29665; assay type: toxicity; conditions: read-out: Ratio CC50/IC50
[3] = tested on: Klebsiella pneumoniae; assay: Antibacterial activity against Klebsiella pneumoniae ATCC 29665 incubated for 16 hrs by broth microdilution method; assay type: functional, organism-based; conditions: for IC50: ATCC 29665, 16 h; for MIC: ATCC 29665, time 16 hrs
[4] = tested on: Pseudomonas aeruginosa; assay: Antibacterial activity against MexAB-OprM deleted Pseudomonas aeruginosa incubated for 16 hrs by broth microdilution method; assay type: functional, organism-based; conditions: for IC50: 16 h; for MIC: time 16 hrs
[5] = Selectivity index, ratio of CC50 for human MRC5 cells to IC50 for vancomycin-resistant Enterococcus; assay type: toxicity; conditions: read-out: Ratio CC50/IC50
[6] = Selectivity index, ratio of CC50 for human MRC5 cells to IC50 for Enterococcus faecalis ATCC 29212; assay type: toxicity; conditions: read-out: Ratio CC50/IC50
[7] = tested on: Candida albicans; assay: Antifungal activity against Candida albicans incubated for 16 hrs by broth microdilution method; assay type: functional
[8] = Cytotoxicity against human MRC5 cells incubated for 24 hrs by MTS assay; assay type: toxicity, cell-based
In short: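 MRC-5 lung fibroblasts seeded 5000 per well; medium replaced with compound 16–192 μg mL−1 or matching 1:1 methanol:water vehicle; 24 h, then MTS 3–4 h; absorbance 490 nm; viability relative to untreated cells, normalized to vehicle; CC50 from two independent assays in duplicate, mean ± SD.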

[9] = tested on: Staphylococcus aureus; assay: Antibacterial activity against methicillin resistant Staphylococcus aureus ATCC 43300 incubated for 16 hrs by broth microdilution method; assay type: functional, organism-based; conditions: for IC50: ATCC 43300, 16 h; for MIC: ATCC 43300, time 16 hrs
In short: (§1)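 Cation-adjusted Mueller-Hinton broth microdilution. Overnight cultures from single colonies were diluted to OD600 0.004. Final compound range was 256–2 μg mL−1 in 1:1 methanol/water vehicle, with doxycycline and vehicle controls. Plates were incubated 16 h at 37 °C. OD600 was normalized to controls, and MIC was the lowest concentration inhibiting >90% growth. Two biological replicates in duplicate; reported as a range.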

[10] = Selectivity index, ratio of CC50 for human MRC5 cells to IC50 for MexAB-OprM deleted Pseudomonas aeruginosa; assay type: toxicity; conditions: read-out: Ratio CC50/IC50
[11] = tested on: Enterococcus; assay: Antibacterial activity against vancomycin-resistant Enterococcus incubated for 20 hrs by broth microdilution method
[12] = Selectivity index, ratio of CC50 for human MRC5 cells to IC50 for NorA deleted Staphylococcus aureus; assay type: toxicity; conditions: read-out: Ratio CC50/IC50
[13] = Selectivity index, ratio of CC50 for human MRC5 cells to IC50 for methicillin resistant Staphylococcus aureus; assay type: toxicity; conditions: read-out: Ratio CC50/IC50
[14] = Selectivity index, ratio of CC50 for human MRC5 cells to IC50 for Staphylococcus aureus; assay type: toxicity; conditions: read-out: Ratio CC50/IC50
[15] = tested on: Enterococcus faecalis; assay: Antibacterial activity against Enterococcus faecalis ATCC 29212 incubated for 20 hrs by broth microdilution method; conditions: ATCC 29212, 20 h
[16] = tested on: Staphylococcus aureus; assay: Antibacterial activity against wild type Staphylococcus aureus 8810 incubated for 16 hrs by broth microdilution method; assay type: functional, organism-based; conditions: for IC50: Staphylococcus aureus, 8810, 16 h; for MIC: Staphylococcus aureus, 8810, time 16 hrs; in short: as §1
[17] = tested on: Staphylococcus aureus; assay: Antibacterial activity against NorA deleted Staphylococcus aureus incubated for 16 hrs by broth microdilution method; assay type: functional, organism-based; conditions: for IC50: 16 h; for MIC: time 16 hrs; in short: as §1
[18] = tested on: Acinetobacter baumannii; assay: Antibacterial activity against Acinetobacter baumannii ATCC 17978 incubated for 16 hrs by broth microdilution method; assay type: functional, organism-based; conditions: for IC50: ATCC 17978, 16 h; for MIC: ATCC 17978, time 16 hrs
[19] = tested on: Candida albicans; assay: Antifungal activity against Candida albicans assessed as zone of inhibition incubated for 18 hrs by spot on lawn assay; assay type: functional, organism-based
In short: (§2)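 Overnight LB cultures diluted to OD600 0.01 in 0.7% LB top agar, overlaid on 1.5% LB agar; 5 mg mL−1 aqueous compound spotted at 35, 25, 10 and 5 μg with 1:1 water/methanol vehicle spot; 37 °C, 18 h; inhibition zone diameter measured by ruler.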

[20] = tested on: Saccharomyces cerevisiae; assay: Antifungal activity against Saccharomyces cerevisiae incubated for 16 hrs by broth microdilution method; assay type: functional
[21] = tested on: Staphylococcus aureus; assay: Antibacterial activity against Staphylococcus aureus assessed as zone of inhibition incubated for 18 hrs by spot on lawn assay; assay type: functional, organism-based; in short: as §2
[22] = tested on: Staphylococcus aureus; assay: Antibacterial activity against methicillin resistant Staphylococcus aureus assessed as zone of inhibition incubated for 18 hrs by spot on lawn assay; assay type: functional, organism-based
In short: (§3)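 Spot-on-lawn assay. Plates of 1.5% agar in LB were overlaid with 0.7% LB agar seeded with overnight culture at 0.01 OD600. Aqueous 5 mg mL−1 solutions were spotted at 35, 25, 10 and 5 μg, with a 1:1 water/methanol vehicle spot. After 18 h at 37 °C, inhibition zone diameters were measured with a ruler.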

[23] = tested on: Enterococcus faecalis; assay: Antibacterial activity against Enterococcus faecalis ATCC 29212 assessed as zone of inhibition incubated for 18 hrs by spot on lawn assay; assay type: functional, organism-based; in short: as §2
[24] = tested on: Staphylococcus aureus; assay: Antibacterial activity against NorA deleted Staphylococcus aureus assessed as zone of inhibition incubated for 18 hrs by spot on lawn assay; assay type: functional, organism-based; in short: as §2
[25] = tested on: Enterococcus; assay: Antibacterial activity against vancomycin-resistant Enterococcus assessed as zone of inhibition incubated for 18 hrs by spot on lawn assay; assay type: functional, organism-based; in short: as §3

SMILES | selectivity ratio [1] | selectivity ratio [2] | IC50 [3] | MIC [3] | IC50 [4] | MIC [4] | selectivity ratio [5] | selectivity ratio [6] | MIC [7] | CC50 at 24 h [8] | IC50 [9] | MIC [9] | selectivity ratio [10] | IC50 [11] | MIC [11] | selectivity ratio [12] | selectivity ratio [13] | selectivity ratio [14] | IC50 [15] | MIC [15] | other results
CN(CC[C@H](N)CC(=O)N[C@H]1C=C[C@H](n2ccc(N)nc2=O)O[C@@H]1C(=O)O)C(=N)N.Cl | 0.2 | 0.2 | 74.8 µg/mL | 128 µg/mL | 73 µg/mL | 128 µg/mL | < 0.1 | 0.3 | 64 µg/mL | 16.1 µg/mL | 79.7 µg/mL | 128 µg/mL | 0.2 | > 256 µg/mL | > 256 µg/mL | < 0.1 | 0.2 | 0.2 | 52.5 µg/mL | 128 µg/mL | IC50 [16]: 77 µg/mL; MIC [16]: 128 µg/mL; IC50 [17]: > 256 µg/mL; MIC [17]: > 256 µg/mL; IC50 [18]: 70.4 µg/mL; MIC [18]: 128 µg/mL; Activity [19]: Active; MIC [20]: 16 µg/mL
COC(=O)[C@H]1O[C@@H](n2ccc(N)nc2=O)C=C[C@@H]1NC(=O)C[C@@H](N)CCN(C)C(=N)N | 1.8 | 0.5 | 34.3 µg/mL (≈ 78.6 µM) | 64 µg/mL (≈ 147 µM) | 35.1 µg/mL (≈ 80.4 µM) | 128 µg/mL (≈ 293 µM) | 0.6 | 2 | > 256 µg/mL | 18.3 µg/mL (≈ 41.9 µM) | 10.4 µg/mL (≈ 23.8 µM) | 16 µg/mL (≈ 36.7 µM) | 0.5 | 31 µg/mL (≈ 71 µM) | 64 µg/mL (≈ 147 µM) | 0.8 | 1.7 | 1.6 | 9.2 µg/mL (≈ 21.1 µM) | 16 µg/mL (≈ 36.7 µM) | Activity [21]: Active; Activity [22]: Active; Activity [23]: Active; Activity [24]: Active; Activity [25]: Active; IC50 [16]: 11.4 µg/mL (≈ 26.1 µM); MIC [16]: 32 µg/mL (≈ 73.3 µM); IC50 [17]: 21.5 µg/mL (≈ 49.3 µM); MIC [17]: 32 µg/mL (≈ 73.3 µM); IC50 [18]: 10.2 µg/mL (≈ 23.4 µM); MIC [18]: 32 µg/mL (≈ 73.3 µM); Activity [19]: inactive; MIC [20]: 32 µg/mL (≈ 73.3 µM)
CCCCOC(=O)[C@H]1O[C@@H](n2ccc(N)nc2=O)C=C[C@@H]1NC(=O)C[C@@H](N)CCN(C)C(=N)N | 0.3 | 0.3 | 82.1 µg/mL (≈ 172 µM) | > 128 µg/mL | 79.8 µg/mL (≈ 167 µM) | > 128 µg/mL | 0.2 | 1.3 | > 256 µg/mL | 21.2 µg/mL (≈ 44.3 µM) | 28.1 µg/mL (≈ 58.7 µM) | 64 µg/mL (≈ 134 µM) | 0.3 | 130 µg/mL (≈ 272 µM) | 256 µg/mL (≈ 535 µM) | 0.6 | 0.7 | 0.9 | 16.1 µg/mL (≈ 33.6 µM) | 32 µg/mL (≈ 66.9 µM) | Activity [21]: Active; Activity [22]: Active; Activity [23]: Active; Activity [24]: Active; Activity [25]: Active; IC50 [16]: 23.9 µg/mL (≈ 49.9 µM); MIC [16]: 64 µg/mL (≈ 134 µM); IC50 [17]: 34.6 µg/mL (≈ 72.3 µM); MIC [17]: 64 µg/mL (≈ 134 µM); IC50 [18]: 61.5 µg/mL (≈ 129 µM); MIC [18]: > 128 µg/mL; Activity [19]: inactive; MIC [20]: 64 µg/mL (≈ 134 µM)
